# In ChEMBL document CHEMBL4020840, “Synthesis and Biological Evaluation of Selenium-Containing 4-Anilinoquinazoline Derivatives as Novel Antimitotic Agents” (J Med Chem, 2018):
# pIC50: −log10 of the molar value.
# Assays:
# A549 [1] = test: Induction of mitochondrial membrane disruption in human A549 cells assessed as cells with intact mitochondrial membrane at 2 nM after 48 hrs by JC1 staining based flow cytometry (reference value: 99.13%); format: functional
# [2] = Selectivity index, ratio of IC50 for human BJ cells to IC50 for human A549 cells; format: functional
# Outline: (§1)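 MTT assay in normal cells and A549: seeding at 5 × 10³ cells/well for 24 h, 48 h compound exposure, then 5 mg/mL MTT for 4 h, DMSO solubilisation and absorbance at 570 nm. IC50 values came from dose–response curves of at least three independent experiments. Selectivity ratio = IC50 in normal cells / IC50 in A549.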
# [3] = Selectivity index, ratio of IC50 for human LO2 cells to IC50 for human A549 cells; format: functional; outline: as §1
# A549 [4] = test: Induction of mitochondrial membrane disruption in human A549 cells assessed as cells with mitochondrial membrane potential loss at 2 nM after 48 hrs by JC1 staining based flow cytometry (reference value: 0.82%); format: functional
# L02 = test: Antiproliferative activity against human LO2 cells after 48 hrs by MTT assay; format: cell-based; conditions: L02, 48 h
# Outline: (§2)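 MTT assay: log-phase cells plated at 5 × 10³/well for 24 h, then exposed to a range of test concentrations for 48 h. MTT (5 mg/mL) added for 4 h, formazan dissolved in DMSO, absorbance read at 570 nm. IC50 is the concentration giving 50% growth inhibition, from dose-response curves; at least three independent experiments, mean ± SE.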
# A549 [5] = test: Induction of apoptosis in human A549 cells assessed as early apoptotic cells at 4 nM after 24 hrs by Annexin V-FITC/propidium iodide staining based flow cytometry (reference value: 0.98%); format: functional
# A549 [6] = test: Induction of mitochondrial membrane disruption in human A549 cells assessed as cells with mitochondrial membrane potential loss at 4 nM after 48 hrs by JC1 staining based flow cytometry (reference value: 0.82%); format: functional
# [7] = Growth inhibition of human HepG2/DOX cells after 48 hrs by MTT assay; format: functional, cell-based; outline: as §2
# A549 [8] = test: Induction of apoptosis in human A549 cells assessed as live cells at 4 nM after 48 hrs by Annexin V-FITC/propidium iodide staining based flow cytometry (reference value: 98.49%); format: functional
# HeLa = test: Antiproliferative activity against human HeLa cells after 48 hrs by MTT assay; format: functional, cell-based; outline: as §2
# A549 [9] = test: Induction of apoptosis in human A549 cells assessed as necrotic cells at 2 nM after 48 hrs by Annexin V-FITC/propidium iodide staining based flow cytometry relative to control; format: functional
# MDA-MB-231 = test: Growth inhibition of human MDA-MB-231 cells after 48 hrs by MTT assay; format: functional, cell-based; conditions: MDA-MB-231, 48 h; outline: as §2
# A549 [10] = test: Induction of apoptosis in human A549 cells assessed as necrotic cells at 2 nM after 24 hrs by Annexin V-FITC/propidium iodide staining based flow cytometry (reference value: 0.10%); format: functional
# A549 [11] = test: Induction of apoptosis in human A549 cells assessed as late apoptotic cells at 4 nM after 48 hrs by Annexin V-FITC/propidium iodide staining based flow cytometry (reference value: 0.03%); format: functional
# MGC-803 = test: Antiproliferative activity against human MGC803 cells after 48 hrs by MTT assay; format: functional, cell-based; conditions: MGC-803, 48 h; outline: as §2
# A549 [12] = test: Induction of apoptosis in human A549 cells assessed as early apoptotic cells at 2 nM after 48 hrs by Annexin V-FITC/propidium iodide staining based flow cytometry (reference value: 1.48%); format: functional
# RKO = test: Growth inhibition of human RKO cells after 48 hrs by MTT assay; format: functional, cell-based; outline: as §2
# [13] = Selectivity index, ratio of IC50 for HLF to IC50 for human A549 cells; outline: as §1
# A549 [14] = test: Induction of mitochondrial membrane disruption in human A549 cells assessed as cells with mitochondrial membrane potential loss at 8 nM after 48 hrs by JC1 staining based flow cytometry (reference value: 0.82%); format: functional
# A549 [15] = test: Induction of apoptosis in human A549 cells assessed as live cells at 2 nM after 24 hrs by Annexin V-FITC/propidium iodide staining based flow cytometry (reference value: 98.84%); format: functional
# A549 [16] = test: Induction of apoptosis in human A549 cells assessed as necrotic cells at 4 nM after 48 hrs by Annexin V-FITC/propidium iodide staining based flow cytometry relative to control; format: functional
# A549 [17] = test: Induction of apoptosis in human A549 cells assessed as live cells at 4 nM after 24 hrs by Annexin V-FITC/propidium iodide staining based flow cytometry (reference value: 98.84%); format: functional
# A549 [18] = test: Induction of apoptosis in human A549 cells assessed as live cells at 2 nM after 48 hrs by Annexin V-FITC/propidium iodide staining based flow cytometry (reference value: 98.49%); format: functional
# BJ = test: Antiproliferative activity against human BJ cells after 48 hrs by MTT assay; format: cell-based; outline: as §2
# [19] = Antiproliferative activity against HLF after 48 hrs by MTT assay; format: cell-based; conditions: Homo sapiens; outline: as §2
# A549 [20] = test: Cell cycle arrest in human A549 cells assessed as accumulation at G2/M phase at 4 nM after 12 hrs by propidium iodide staining based flow cytometry (reference value: 10.13%); format: functional
# Outline: (§3)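 A549 seeded in six-well plates at 3 × 10⁵ cells/well and treated for 12 or 24 h; vehicle 0.01% DMSO. Cells fixed overnight in ice-cold 70% ethanol, treated with RNase A at 37 °C for 30 min, then stained with PI at 4 °C for 30 min. About 10 000 events acquired by flow cytometry at 488 nm; three experiments.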
# MCF7 = test: Antiproliferative activity against human MCF7 cells after 48 hrs by MTT assay; format: functional, cell-based; conditions: MCF7, 48 h; outline: as §2
# A549 [21] = test: Induction of apoptosis in human A549 cells assessed as early apoptotic cells at 4 nM after 48 hrs by Annexin V-FITC/propidium iodide staining based flow cytometry (reference value: 1.48%); format: functional
# A549 [22] = test: Induction of apoptosis in human A549 cells assessed as early apoptotic cells at 2 nM after 24 hrs by Annexin V-FITC/propidium iodide staining based flow cytometry (reference value: 0.98%); format: functional
# A549 [23] = test: Induction of apoptosis in human A549 cells assessed as late apoptotic cells at 4 nM after 24 hrs by Annexin V-FITC/propidium iodide staining based flow cytometry (reference value: 0.08%); format: functional
# A549 [24] = test: Induction of mitochondrial membrane disruption in human A549 cells assessed as cells with intact mitochondrial membrane at 8 nM after 48 hrs by JC1 staining based flow cytometry (reference value: 99.13%); format: functional
# HepG2 = test: Growth inhibition of human HepG2 cells after 48 hrs by MTT assay; format: functional, cell-based; conditions: HepG2, 48 h; outline: as §2
# LoVo = test: Growth inhibition of human LoVo cells after 48 hrs by MTT assay; format: functional, cell-based; outline: as §2
# A549/CDDP = test: Growth inhibition of human A549/CDDP cells after 48 hrs by MTT assay; format: functional, cell-based; outline: as §2
# HCT-116 = test: Growth inhibition of human HCT116 cells after 48 hrs by MTT assay; format: functional, cell-based; conditions: HCT-116, 48 h; outline: as §2
# A549 [25] = test: Cell cycle arrest in human A549 cells assessed as accumulation at G2/M phase at 4 nM after 24 hrs by propidium iodide staining based flow cytometry (reference value: 10.13%); format: functional; outline: as §3
smiles,measurement,setting,value
C[Se]c1ccc(N(C)c2nc(C)nc3ccccc23)cc1,Activity,A549 [1],83.86%
same,Ratio IC50,[2],9.5
same,Ratio IC50,[3],9.5
same,Activity,A549 [4],15.85%
same,pIC50,L02,7.72
same,Activity,A549 [5],26.51%
same,Activity,A549 [6],42.83%
same,pIC50,[7],8.10
same,Activity,A549 [8],10.31%
same,pIC50,HeLa,8.52
same,Activity,A549 [9],3.19%
same,pIC50,MDA-MB-231,8.40
same,Activity,A549 [10],0.9%
same,Activity,A549 [11],28.75%
same,pIC50,MGC-803,8.15
same,Activity,A549 [12],26.51%
same,pIC50,RKO,8.40
same,Ratio IC50,[13],10
same,Activity,A549 [14],63.13%
same,Activity,A549 [15],78.97%
same,Activity,A549 [16],6.8%
same,Activity,A549 [17],64.86%
same,Activity,A549 [18],49.81%
same,pIC50,BJ,7.72
same,pIC50,[19],7.70
same,Activity,A549 [20],67.1%
same,pIC50,MCF7,8.00
same,Activity,A549 [21],54.14%
same,Activity,A549 [22],16.35%
same,Activity,A549 [23],6.35%
same,Activity,A549 [24],36.52%
same,pIC50,HepG2,8.40
same,pIC50,LoVo,8.05
same,pIC50,A549/CDDP,8.05
same,pIC50,HCT-116,8.52
same,Activity,A549 [25],87.16%
